Reference: ChEMBL document CHEMBL4622923, “Discovery of 4-Phenylpiperidine-2-Carboxamide Analogues as Serotonin 5-HT2C Receptor-Positive Allosteric Modulators with Enhanced Drug-like Properties” (J Med Chem, 2020)

What was measured:
[1] = Half life in rat liver microsomes at 10 uM in presence of NADPH; type: ADME, Microsome
CYP1A2 = CYP1A2 (Homo sapiens, UniProt P05177); assay: Inhibition of CYP1A2 (unknown origin) at 10 uM relative to control; type: ADME
Summary of the method: (§1)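 Each CYP isoform inhibition assay run with test compound at 10 µM; reported as percent inhibition.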

[2] = molecular target: T1, 5-hydroxytryptamine receptor 2C (Homo sapiens, UniProt P28335); assay: Agonist activity at human 5HT2CR expressed in CHO cells assessed as increase in intracellular calcium release at 1 nM incubated for 15 mins measured at 1 secs interval for 120 secs by calcium 4 dye based FLIPR assay relative to 5-HT; type: cell-based; conditions: 0.001 µM
T1 sequence (P28335 whole entry): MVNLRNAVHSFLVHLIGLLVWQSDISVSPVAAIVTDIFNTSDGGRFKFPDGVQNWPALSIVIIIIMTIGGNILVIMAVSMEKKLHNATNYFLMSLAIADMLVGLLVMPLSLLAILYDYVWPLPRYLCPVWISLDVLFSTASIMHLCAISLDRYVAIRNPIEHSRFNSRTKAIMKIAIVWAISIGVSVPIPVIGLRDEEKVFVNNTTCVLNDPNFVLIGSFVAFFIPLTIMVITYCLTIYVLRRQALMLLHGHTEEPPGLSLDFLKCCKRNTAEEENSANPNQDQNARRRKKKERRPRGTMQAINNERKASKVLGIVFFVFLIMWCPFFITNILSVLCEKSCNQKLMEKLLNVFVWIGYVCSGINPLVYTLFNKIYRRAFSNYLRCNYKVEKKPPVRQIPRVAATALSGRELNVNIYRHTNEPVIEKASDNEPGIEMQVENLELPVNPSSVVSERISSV
Summary of the method: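 h5-HT2CR (unedited INI isoform) stably expressed in CHO cells; cells plated ~24 h, serum-free medium 3 h, then Calcium 4 dye with 2.5 mM probenecid in Ca/Mg-free HBSS pH 7.4 for 60 min at 37°C plus 15 min at room temperature. Compound given alone, read for 15 min before 5-HT. Peak fluorescence is expressed relative to the 5-HT Emax. 4-6 biological replicates, each in triplicate.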

[3] = Clearance in Sprague-Dawley rat at 10 mg/kg, iv; type: ADME, organism-based; conditions: in vivo
Summary of the method: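 Male Sprague-Dawley rats (200–250 g; n = 3/group) received a single iv dose in 10% DMSO:90% HP-β-CD. Retro-orbital blood was sampled before dosing and at 0.08, 0.25, 0.5, 1, 2, 4, 8 and 24 h. Plasma levels were measured. Parameters came from noncompartmental analysis, reported as mean ± SEM.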

[4] = molecular target: 5-hydroxytryptamine receptor 1E (Homo sapiens) (UniProt P28566); assay: Displacement of [3H]-5-HT from human 5HT1E stably expressed in HEK cell membranes at 10 uM incubated for 90 mins under dark condition by scintillation counting analysis relative to control
5-hydroxytryptamine receptor 1E (Homo sapiens), sequence (P28566 whole entry): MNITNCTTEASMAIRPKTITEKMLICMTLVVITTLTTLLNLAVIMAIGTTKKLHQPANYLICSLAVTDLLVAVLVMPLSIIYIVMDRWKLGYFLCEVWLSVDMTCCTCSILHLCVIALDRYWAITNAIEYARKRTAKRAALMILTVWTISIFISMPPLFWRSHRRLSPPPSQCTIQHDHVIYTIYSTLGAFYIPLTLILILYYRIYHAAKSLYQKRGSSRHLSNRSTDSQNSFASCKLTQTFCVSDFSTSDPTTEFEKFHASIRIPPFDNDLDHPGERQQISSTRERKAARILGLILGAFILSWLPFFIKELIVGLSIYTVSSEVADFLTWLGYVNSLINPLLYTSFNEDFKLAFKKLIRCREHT

[5] = AUC (0 to infinity) in Sprague-Dawley rat at 20 mg/kg, po; type: ADME, organism-based; parameters: dose 20 mg/kg, time infinity, route oral; conditions: in vivo
Rattus norvegicus = assay: Potentiation of WAY163909-induced neurobiological activity in Sprague-Dawley rat assessed as increase in number of rat choosing WAY163909 associated lever at 1 mg/kg, ip treated 15 mins prior to WAY163909 addition and measured after 15 mins by drug discrimination test (reference value: 53%); type: functional
[6] = molecular target: Sodium-dependent dopamine transporter (Homo sapiens) (UniProt Q01959); assay: Displacement of [3H]-WIN35428 from human DAT expressed in HEK cell membranes at 10 uM incubated for 90 mins under dark condition by scintillation counting analysis relative to control
Sodium-dependent dopamine transporter (Homo sapiens), sequence (Q01959 whole entry): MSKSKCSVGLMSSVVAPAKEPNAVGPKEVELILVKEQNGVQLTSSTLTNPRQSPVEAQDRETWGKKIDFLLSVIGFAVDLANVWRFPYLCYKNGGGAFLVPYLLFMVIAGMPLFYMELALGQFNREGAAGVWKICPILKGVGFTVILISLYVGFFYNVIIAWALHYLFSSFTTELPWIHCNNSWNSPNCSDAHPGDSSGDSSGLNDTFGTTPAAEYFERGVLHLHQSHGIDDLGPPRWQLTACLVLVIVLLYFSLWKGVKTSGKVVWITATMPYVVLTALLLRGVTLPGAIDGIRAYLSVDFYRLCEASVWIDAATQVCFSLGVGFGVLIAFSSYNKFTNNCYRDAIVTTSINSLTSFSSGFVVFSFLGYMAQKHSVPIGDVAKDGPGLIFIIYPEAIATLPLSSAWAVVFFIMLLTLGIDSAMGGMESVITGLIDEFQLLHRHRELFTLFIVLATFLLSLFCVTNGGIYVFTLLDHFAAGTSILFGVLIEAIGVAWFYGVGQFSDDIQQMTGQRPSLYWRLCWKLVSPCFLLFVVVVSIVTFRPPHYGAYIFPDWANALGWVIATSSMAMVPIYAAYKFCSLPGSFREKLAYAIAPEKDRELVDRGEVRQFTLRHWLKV

[7] = Fraction unbound in rat plasma; type: ADME, cell-free
Summary of the method: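 Free fraction measured in rat plasma.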

[8] = molecular target: 5-hydroxytryptamine receptor 7 (Homo sapiens) (UniProt P34969); assay: Displacement of [3H]-LSD from human 5HT7A stably expressed in HEK cell membranes at 10 uM incubated for 90 mins under dark condition by scintillation counting analysis relative to control
5-hydroxytryptamine receptor 7 (Homo sapiens), sequence (P34969 whole entry): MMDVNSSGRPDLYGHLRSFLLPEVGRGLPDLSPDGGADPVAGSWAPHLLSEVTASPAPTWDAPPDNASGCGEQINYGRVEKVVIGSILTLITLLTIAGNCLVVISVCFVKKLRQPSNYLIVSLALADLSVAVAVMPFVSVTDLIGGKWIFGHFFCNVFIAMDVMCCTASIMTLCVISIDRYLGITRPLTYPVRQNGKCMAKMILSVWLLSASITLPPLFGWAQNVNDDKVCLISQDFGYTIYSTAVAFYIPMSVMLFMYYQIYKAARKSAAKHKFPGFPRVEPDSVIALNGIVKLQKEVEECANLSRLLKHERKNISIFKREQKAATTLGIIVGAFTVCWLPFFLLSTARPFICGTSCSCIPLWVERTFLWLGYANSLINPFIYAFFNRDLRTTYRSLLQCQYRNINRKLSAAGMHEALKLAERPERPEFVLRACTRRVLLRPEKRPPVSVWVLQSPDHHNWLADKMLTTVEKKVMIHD

[9] = molecular target: Kappa-type opioid receptor (Homo sapiens) (UniProt P41145); assay: Displacement of [3H]-U69593 from kappa opioid receptor (unknown origin) at 10 uM incubated for 90 mins under dark condition by scintillation counting analysis relative to control
Kappa-type opioid receptor (Homo sapiens), sequence (P41145 whole entry): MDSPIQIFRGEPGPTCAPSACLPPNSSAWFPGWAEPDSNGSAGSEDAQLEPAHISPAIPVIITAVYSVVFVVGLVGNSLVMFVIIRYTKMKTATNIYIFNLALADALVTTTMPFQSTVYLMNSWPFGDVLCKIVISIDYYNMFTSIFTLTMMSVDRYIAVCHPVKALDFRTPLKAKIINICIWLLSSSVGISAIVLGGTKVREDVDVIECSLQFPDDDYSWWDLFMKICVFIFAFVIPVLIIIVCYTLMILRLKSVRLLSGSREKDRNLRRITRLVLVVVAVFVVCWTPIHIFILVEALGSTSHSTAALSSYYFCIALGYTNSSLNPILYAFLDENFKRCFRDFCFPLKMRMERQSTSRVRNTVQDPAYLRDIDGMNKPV

[10] = Half life in Sprague-Dawley rat at 20 mg/kg, po; type: ADME, organism-based; conditions: in vivo
Summary of the method: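 Male Sprague-Dawley rats (200–250 g, n = 3/group) dosed orally at 20 mg/kg in 10% DMSO:90% HP-β-CD. Retro-orbital blood sampled at 0.25, 0.5, 1, 2, 4, 8 and 24 h post-dose; plasma analysed externally. Noncompartmental analysis: λ from least-squares terminal log-linear slope, t1/2 = 0.693/λ; mean ± SEM.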

CYP2C9 = CYP2C9 (Homo sapiens, UniProt P11712); assay: Inhibition of CYP2C9 (unknown origin) at 10 uM relative to control; type: ADME; summary of the method: as §1
CYP2C9, sequence (P11712 whole entry): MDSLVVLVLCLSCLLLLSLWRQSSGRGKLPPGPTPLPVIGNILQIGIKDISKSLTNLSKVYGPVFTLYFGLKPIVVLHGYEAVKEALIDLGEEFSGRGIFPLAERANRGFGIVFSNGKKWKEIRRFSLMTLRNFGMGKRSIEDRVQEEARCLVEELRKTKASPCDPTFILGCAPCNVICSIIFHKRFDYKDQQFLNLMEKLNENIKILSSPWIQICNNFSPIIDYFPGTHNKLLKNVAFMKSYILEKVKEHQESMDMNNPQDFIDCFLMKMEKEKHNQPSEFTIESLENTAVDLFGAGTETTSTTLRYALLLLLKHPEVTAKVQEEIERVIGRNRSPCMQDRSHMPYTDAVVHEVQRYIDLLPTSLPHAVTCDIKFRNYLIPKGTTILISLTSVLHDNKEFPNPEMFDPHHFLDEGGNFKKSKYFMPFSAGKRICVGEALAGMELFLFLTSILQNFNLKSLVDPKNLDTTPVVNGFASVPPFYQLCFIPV

[11] = molecular target: GABA-A receptor; anion channel (Rattus norvegicus) (UniProt O09028+P15431+P18506+P18508+P19969+P20236+P23574+P23576+P28471+P28473+P30191+P62813+P63079+P63138+Q91ZM7+Q9ES14); assay: Displacement of [3H]-muscimol from rat brain GABAA receptor at 10 uM incubated for 90 mins under dark condition by scintillation counting analysis relative to control
5-HT2A receptor = 5-HT2A receptor (Homo sapiens, UniProt P28223); assay: Positive allosteric modulation of human 5HT2AR expressed in CHO cells assessed as increase in 5-HT induced intracellular calcium release at 1 nM preincubated for 15 mins followed by 5-HT addition and measured at 1 secs interval for 360 secs by calcium 4 dye based FLIPR assay relative to 5-HT; type: cell-based; conditions: CHO cells expressing human 5HT2AR
5-HT2A receptor, sequence (P28223 whole entry): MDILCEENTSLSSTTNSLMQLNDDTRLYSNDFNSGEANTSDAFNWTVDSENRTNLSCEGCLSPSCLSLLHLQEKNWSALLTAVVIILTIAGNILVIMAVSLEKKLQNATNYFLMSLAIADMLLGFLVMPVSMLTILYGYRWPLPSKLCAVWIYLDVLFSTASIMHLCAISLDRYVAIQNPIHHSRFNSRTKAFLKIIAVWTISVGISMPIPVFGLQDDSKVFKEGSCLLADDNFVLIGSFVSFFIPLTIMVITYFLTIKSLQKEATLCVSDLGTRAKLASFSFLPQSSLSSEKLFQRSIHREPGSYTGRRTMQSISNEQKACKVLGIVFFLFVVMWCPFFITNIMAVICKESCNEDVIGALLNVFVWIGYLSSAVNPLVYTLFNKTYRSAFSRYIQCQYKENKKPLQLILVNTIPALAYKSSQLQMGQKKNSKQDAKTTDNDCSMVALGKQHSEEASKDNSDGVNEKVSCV
Summary of the method: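 CHO cells stably expressing human 5-HT2AR, serum-starved 3 h, then loaded with Calcium 4 dye plus 2.5 mM probenecid in HBSS (no Ca/Mg, pH 7.4) for 60 min at 37°C and 15 min at room temperature. Test compound added 15 min before 5-HT (10 pM-10 μM). FLIPR fluorescence read every 1 s for 360 s after 5-HT. Emax from 4-parameter fit, normalized to 5-HT maximum.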

[12] = molecular target: Mu-type opioid receptor (Homo sapiens) (UniProt P35372); assay: Displacement of [3H]-DAMGO from human mu opioid receptor stably expressed in HEK cell membranes at 10 uM incubated for 90 mins under dark condition by scintillation counting analysis relative to control
Mu-type opioid receptor (Homo sapiens), sequence (P35372 whole entry): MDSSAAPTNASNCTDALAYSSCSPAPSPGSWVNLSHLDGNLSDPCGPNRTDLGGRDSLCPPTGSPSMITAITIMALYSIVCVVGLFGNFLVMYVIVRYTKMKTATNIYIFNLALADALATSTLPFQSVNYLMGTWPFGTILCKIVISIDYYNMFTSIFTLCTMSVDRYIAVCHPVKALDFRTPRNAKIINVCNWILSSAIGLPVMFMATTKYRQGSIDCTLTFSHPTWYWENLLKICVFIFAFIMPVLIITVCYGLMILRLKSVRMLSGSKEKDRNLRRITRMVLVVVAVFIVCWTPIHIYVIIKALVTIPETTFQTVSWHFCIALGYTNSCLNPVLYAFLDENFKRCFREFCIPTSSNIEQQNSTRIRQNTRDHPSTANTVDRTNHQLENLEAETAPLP

[13] = molecular target: D(1A) dopamine receptor (Homo sapiens) (UniProt P21728); assay: Displacement of [3H]-SCH23390 from human dopamine D1 receptor transiently expressed in HEKT cell membranes at 10 uM incubated for 90 mins under dark condition by scintillation counting analysis relative to control
D(1A) dopamine receptor (Homo sapiens), sequence (P21728 whole entry): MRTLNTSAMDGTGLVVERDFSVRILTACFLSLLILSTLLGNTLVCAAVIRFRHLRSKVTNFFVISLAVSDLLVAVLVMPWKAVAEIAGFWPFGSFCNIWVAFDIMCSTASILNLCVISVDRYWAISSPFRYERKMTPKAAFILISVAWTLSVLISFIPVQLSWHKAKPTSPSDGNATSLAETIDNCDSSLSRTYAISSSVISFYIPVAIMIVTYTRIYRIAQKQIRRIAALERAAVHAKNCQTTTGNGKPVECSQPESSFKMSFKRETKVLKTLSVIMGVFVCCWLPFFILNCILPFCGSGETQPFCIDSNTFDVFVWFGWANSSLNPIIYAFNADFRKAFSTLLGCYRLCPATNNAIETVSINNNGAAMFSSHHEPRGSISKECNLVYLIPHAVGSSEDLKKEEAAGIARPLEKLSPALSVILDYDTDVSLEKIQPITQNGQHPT

[14] = molecular target: Delta-type opioid receptor (Homo sapiens) (UniProt P41143); assay: Displacement of [3H]-DADLE from human delta opioid receptor stably expressed in HEK cell membranes at 10 uM incubated for 90 mins under dark condition by scintillation counting analysis relative to control
[15] = molecular target: Alpha-2C adrenergic receptor (Homo sapiens) (UniProt P18825); assay: Displacement of [3H]-rauwolscine from human adrenergic alpha2C receptor stably expressed in MDCK cell membranes at 10 uM incubated for 90 mins under dark condition by scintillation counting analysis relative to control
Alpha-2C adrenergic receptor (Homo sapiens), sequence (P18825 whole entry): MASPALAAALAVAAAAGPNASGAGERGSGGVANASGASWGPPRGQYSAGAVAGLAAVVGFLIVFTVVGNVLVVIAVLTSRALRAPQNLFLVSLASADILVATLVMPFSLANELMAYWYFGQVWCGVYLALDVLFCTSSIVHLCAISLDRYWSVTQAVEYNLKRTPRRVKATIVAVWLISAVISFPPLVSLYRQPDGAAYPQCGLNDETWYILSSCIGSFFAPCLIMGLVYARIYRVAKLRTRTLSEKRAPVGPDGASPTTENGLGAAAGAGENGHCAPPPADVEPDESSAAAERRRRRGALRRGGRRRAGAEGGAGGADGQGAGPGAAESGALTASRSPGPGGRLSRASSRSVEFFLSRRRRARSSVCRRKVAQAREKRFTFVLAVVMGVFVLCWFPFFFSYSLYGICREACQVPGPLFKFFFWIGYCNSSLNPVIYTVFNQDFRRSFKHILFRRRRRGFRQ

CYP1A2, sequence (P05177 whole entry, canonical isoform): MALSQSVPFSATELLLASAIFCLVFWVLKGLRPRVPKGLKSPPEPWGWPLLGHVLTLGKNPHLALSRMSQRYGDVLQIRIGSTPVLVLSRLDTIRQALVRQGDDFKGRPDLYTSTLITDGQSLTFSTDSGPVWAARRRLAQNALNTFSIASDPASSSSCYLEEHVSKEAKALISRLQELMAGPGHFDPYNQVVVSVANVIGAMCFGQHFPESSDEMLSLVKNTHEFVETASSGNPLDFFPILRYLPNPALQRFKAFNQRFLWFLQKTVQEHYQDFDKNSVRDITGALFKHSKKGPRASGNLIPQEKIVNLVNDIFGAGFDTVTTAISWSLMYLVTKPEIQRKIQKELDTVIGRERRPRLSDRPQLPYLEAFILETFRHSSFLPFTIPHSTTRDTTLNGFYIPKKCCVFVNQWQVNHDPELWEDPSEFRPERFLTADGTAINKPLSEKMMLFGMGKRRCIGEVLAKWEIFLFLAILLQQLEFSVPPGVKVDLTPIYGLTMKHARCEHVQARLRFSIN

In the case of `O=C(NC[C@H](O)CO)[C@@H]1C[C@H](c2ccccc2)CCN1` (mixture of isomers), the t1/2 [1] is reported as > 4 h, the inhibition at 10 µM (CYP1A2) is reported as 11.8% and the Activity [2] is reported as “Not Active”. For the same compound, the CL [3] was 54.7 mL/min/kg, the inhibition [4] was 6.3% and the AUC [5] was 2244.7 ng·h/mL. For the same compound, the Activity (Rattus norvegicus) was 77%, the inhibition [6] was 40.8% and the Fu [7] was 66%. The inhibition [8] was 2.2%, the inhibition [9] was 13.4% and the t1/2 [10] was 4.4 h. It also gave an inhibition at 10 µM (CYP2C9) of 0%, an inhibition [11] of 7% and an Emax at 0.1 h, 0.001 µM (5-HT2A receptor) of 103%. For the same compound, the inhibition [12] was 23.3%, the inhibition [13] was 9.7% and the inhibition [14] was -6.1%. It also gave an inhibition [15] of -1.8%.
